The source made the active and inactive calls. The calls are words filed in the database; no cut-off is given here.
How the values were obtained:
Mus musculus [1] = species: Mus musculus; test: Otoprotective activity against gentamicin-induced outer hair cell death in CD-1 mouse cochlea at 20 uM after 48 hrs by TRITC-phalloidin staining-based microscopic analysis relative to control; format: functional
How it was run: (§1)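 Mouse cochlear cultures coincubated for 48 h with 5 μM gentamicin plus compound (5, 10 or 20 μM). OHCs counted in a 300 μm long segment of the mid-basal cochlea. Counts compared with 0.5% DMSO control and with gentamicin + 0.5% DMSO cultures.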

[2] = Cytotoxicity against CD-1 mouse cochlea assessed as induction of cell damage at 20 uM in presence of gentamicin after 48 hrs by confocal microscopic analysis; format: toxicity, tissue-based
How it was run: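 Mouse cochlear cultures exposed 48 h to 5 μM gentamicin plus 20 μM compound, with 0.5% DMSO and gentamicin-only controls. Hair cells and bundle morphology imaged, including confocal imaging of IHC stereociliary bundles. OHC survival counted in a 300 μm segment of the mid-basal region.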

Mus musculus [3] = species: Mus musculus; test: Inhibition of MET in CD-1 mouse cochlea outer hair cells assessed as reduction in MET currents at 10 uM measured at -160 mV to +80 mV membrane potential by patch clamp assay
How it was run: (§2)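 OHC MET currents recorded before and during exposure to 10 μM compound. Fractional block taken as the current during exposure relative to the control current at each membrane potential.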

[4] = Binding affinity to MET in CD-1 mouse cochlea outer hair cells measured at -104 mV membrane potential by patch clamp assay
How it was run: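 MET currents recorded from outer hair cells of mouse cochlear cultures before and during extracellular superfusion of compound at 1, 3 and 10 μM. Membrane potentials stepped from -164 to +96 mV. Currents normalized to the peak control current at +96 mV for each cell. Dose–response curves at each potential fitted with eq 1 to give KD and Hill coefficient.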

Mus musculus [5] = species: Mus musculus; test: Otoprotective activity against gentamicin-induced outer hair cell death in CD-1 mouse cochlea at 10 uM after 48 hrs by TRITC-phalloidin staining-based microscopic analysis relative to control; format: functional; how it was run: as §1
Mus musculus [6] = species: Mus musculus; test: Inhibition of MET in CD-1 mouse cochlea outer hair cells assessed as blockade of MET currents at 10 uM measured at -160 mV to +80 mV membrane potential by patch clamp assay relative to control; how it was run: as §2
Mus musculus [7] = species: Mus musculus; test: Otoprotective activity against gentamicin-induced outer hair cell death in CD-1 mouse cochlea at 5 uM after 48 hrs by TRITC-phalloidin staining-based microscopic analysis relative to control; format: functional; how it was run: as §1
Mus musculus [8] = species: Mus musculus; test: Inhibition of MET in CD-1 mouse cochlea outer hair cells assessed as blockade of MET currents at 10 uM measured at -164 mV membrane potential by patch clamp assay relative to control; how it was run: as §2
[9] = Binding affinity to MET in CD-1 mouse cochlear outer hair cells measured at -84 mV membrane potential in presence of calcium by patch clamp assay

In the case of `CC(C)NCC(O)COc1cccc2ccccc12` (configuration not stated), the Activity (Mus musculus [1]) is reported as “inactive”.

In the case of `COc1ccccc1OCCNCCCCOc1cccc2[nH]c3ccccc3c12`, the Activity (Mus musculus [1]) is reported as “inactive” and the Activity [2] is reported as “Toxic”.

In the case of `COc1ccccc1OCCNCCOc1ccccc1OC`, the inhibition (Mus musculus [3]) is reported as “inactive” and the Activity (Mus musculus [1]) is reported as “inactive”.

For `COc1ccccc1OCCNCC(O)COc1ccccc1OC` (configuration not stated), the inhibition (Mus musculus [3]) was “inactive” and the Activity (Mus musculus [1]) was “inactive”.

With `COc1ccc(CCN(C)CCCC(C#N)(c2ccc(OC)c(OC)c2)C(C)C)cc1OC` (configuration not stated) the Activity (Mus musculus [1]) was “inactive”.

For `COc1cc2c3cc1Oc1cc(ccc1O)C[C@@H]1c4c(cc(OC)c(O)c4Oc4ccc(cc4)C[C@@H]3N(C)CC2)CC[N+]1(C)C` [TUBOCURARINE], the Kd [4] was 2.2 µM.

With `COc1ccccc1N1CCN(CC(O)COc2cccc3ccccc23)CC1` (configuration not stated) the inhibition (Mus musculus [3]) was “inactive”, the Activity (Mus musculus [1]) was “Active” and the Activity (Mus musculus [5]) was “inactive”.

With `COc1ccccc1OCCN(CCOc1ccccc1OC)CC(O)COc1cccc2[nH]c3ccccc3c12` (configuration not stated) the inhibition (Mus musculus [6]) was 40%, the Activity (Mus musculus [7]) was “inactive” and the Activity (Mus musculus [1]) was “Active”. The Activity (Mus musculus [5]) was “inactive” and the inhibition (Mus musculus [8]) was “Active”.

With `CCCCNCC(O)COc1cccc2[nH]c3ccccc3c12` (configuration not stated) the Activity (Mus musculus [7]) was “inactive”, the Activity (Mus musculus [1]) was “Active” and the Activity (Mus musculus [5]) was “inactive”. It also gave an inhibition (Mus musculus [8]) of 50 to 60%.

For `COc1ccccc1OCCNC(=O)COc1cccc2[nH]c3ccccc3c12`, the Activity (Mus musculus [1]) was “inactive”.

In the case of `OC(CNCCOc1ccccc1)COc1cccc2[nH]c3ccccc3c12` (configuration not stated), the Activity (Mus musculus [1]) is reported as “inactive”, the Activity [2] is reported as “Toxic” and the inhibition (Mus musculus [8]) is reported as 50 to 60%.

With `COc1ccccc1OCCNCC(O)COc1ccc2c(c1)[nH]c1ccccc12` (configuration not stated) the Activity (Mus musculus [1]) was “inactive” and the Activity [2] was “Toxic”.

For `COc1ccccc1OCCCCCCOc1cccc2[nH]c3ccccc3c12`, the Activity (Mus musculus [1]) was “inactive” and the Activity [2] was “Toxic”.

With `Cn1cc(C(F)(F)F)nc1-c1ccc(OCC(O)CNCCOc2ccc(O)c(C(N)=O)c2)cc1` (configuration not stated) the Activity (Mus musculus [1]) was “inactive”.

In the case of `OC(CNCCc1ccccc1)Cn1c2ccccc2c2ccccc21` (configuration not stated), the Activity (Mus musculus [1]) is reported as “inactive” and the Activity [2] is reported as “Toxic”.

In the case of `COc1ccccc1OCCN(CCN1CCOCC1)CC(O)COc1cccc2[nH]c3ccccc3c12` (configuration not stated), the Activity (Mus musculus [7]) is reported as “inactive”, the inhibition (Mus musculus [3]) is reported as “Active” and the Activity (Mus musculus [1]) is reported as “Active”.

With `OC(COc1cccc2[nH]c3ccccc3c12)CN1CCN(c2ccccc2)CC1` (configuration not stated) the Activity (Mus musculus [1]) was “inactive”.

`CN[C@@H]1[C@H](O[C@H]2[C@H](O[C@@H]3[C@@H](O)[C@H](O)[C@@H](NC(=N)N)[C@H](O)[C@H]3NC(=N)N)O[C@@H](C)[C@]2(O)CO)O[C@@H](CO)[C@H](O)[C@H]1O` showed a Kd [9] of 7 µM.
